Data: ChEMBL document CHEMBL1146530, “Antihyperglycemic effect of puerarin in streptozotocin-induced diabetic rats” (2003)
Active and inactive are the calls of the source. The rule behind the calls is not given here.

Tests used:
[1] = test system: Rattus norvegicus; test: Induction of GLUT4 mRNA level in STZ- induced diabetic Wistar rat soleus muscle at 15 mg/kg, iv tid every 8 hrs for 3 days by Northern blot relative to beta-actin expression; type: functional
Method in brief: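 Rats received 15.0 mg/kg iv tid (every 8 h) for 3 days and were killed fasting. Soleus total RNA (20 µg) was denatured in formaldehyde/formamide at 55 °C and run on a 1.2% agarose/formaldehyde gel. Blots were probed with [α-32P]dCTP-labelled probe at 65 °C for 2 h and washed to 0.1× SSC/0.1% SDS at 40 °C. GLUT4 was normalized to β-actin; n = 4, mean ± SEM.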

[2] = species on record: Rattus norvegicus; test: Antihyperglycemic activity against STZ- induced diabetic Wistar rat soleus muscle assessed as 2-[1-14C]-deoxy-D-glucose uptake after 30 mins; type: functional, tissue-based
Method in brief: (§1)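 Soleus muscle strips ([…]) from rats made diabetic with STZ (60 mg/kg iv), used 2 weeks later. Strips were preincubated 30 min in KRBB (37 °C, pH 7.4, 1 mmol/L glucose, 1% fatty acid-free BSA, 5% CO2 in O2), then exposed to test agent 30 min. Next came 2-[1-14C]-deoxy-D-glucose (1 µCi/mL) for 5 min. Strips were dissolved in NaOH and counted by β-counting. Nonspecific uptake was defined with 20 µmol/L cytochalasin B and subtracted. Results are given as % of KRBB-only basal uptake. The 1 nmol/L insulin reference was run the same way.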

[3] = target: Solute carrier family 2, facilitated glucose transporter member 4 (Rattus norvegicus) (UniProt P19357); test: Induction of GLUT4 protein level in STZ- induced diabetic Wistar rat soleus muscle at 15 mg/kg, iv tid every 8 hrs for 3 days by Western blot relative to beta-tubulin expression
[4] = test system: Rattus norvegicus; test: Antihyperglycemic effect in normal Wistar rat assessed as decrease in plasma glucose level at 15 mg/kg, iv measured after 15 mins of glucose challenge by intravenous glucose challenge test
[5] = test system: Rattus norvegicus; test: Antihyperglycemic effect in STZ- induced diabetic Wistar rat model assessed as reduction in plasma glucose level at 20 mg/kg, iv measured after 30 mins; type: functional, organism-based; parameters: dose 20 mg/kg
Method in brief: (§2)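 Fasting STZ-diabetic rats (60 mg/kg iv, 2 weeks earlier; glucose ≥20 mmol/L) got a single tail-vein bolus (5.0-20.0 mg/kg in normal saline). Vehicle controls received the same volume. Tail-vein blood was drawn 30 min later under pentobarbital (30.0 mg/kg ip). Plasma glucose was measured by enzymatic kit at 37 °C for 10 min, run in duplicate. n = 8 per group; mean ± SEM.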

[6] = test system: Rattus norvegicus; test: Antihyperglycemic effect in STZ- induced diabetic Wistar rat model assessed as decrease in plasma glucose level at 15 mg/kg, iv tid every 8 hrs for 3 days; type: functional
Method in brief: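 STZ-diabetic rats were dosed at 15.0 mg/kg iv into the tail vein every 8 h (tid) for 3 days. Vehicle-treated diabetic and normal rats served as comparisons. Plasma glucose was measured in fasting animals after the final dose.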

[7] = test system: Rattus norvegicus; test: Induction of GLUT4 protein level in STZ- induced diabetic Wistar rat soleus muscle at 15 mg/kg, iv tid every 8 hrs for 3 days by Western blot relative to vehicle treated normal rat; type: functional
Method in brief: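 Same 3-day tid 15.0 mg/kg iv regimen. Soleus homogenate (50 µg protein) was run on 10% SDS-PAGE and transferred to PVDF. Blots were probed overnight at 4 °C with mouse anti-rat GLUT4 (1:1000); β-tubulin (1:500) served as loading control. Detection was by peroxidase secondary and ECL, with densitometry at 45 kDa (GLUT4) and 50 kDa (β-tubulin). n = 4.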

[8] = test system: Rattus norvegicus; test: Antihyperglycemic effect in iv dosed STZ- induced diabetic Wistar rat model assessed as reduction in plasma glucose level measured after 30 mins; type: functional, organism-based; method in brief: as §2
[9] = Antihyperglycemic activity against STZ- induced diabetic Wistar rat soleus muscle assessed as 2-[1-14C]-deoxy-D-glucose uptake at 0.01 umol/L after 30 mins relative to control; type: functional; method in brief: as §1
[10] = test system: Rattus norvegicus; test: Antihyperglycemic effect in normal Wistar rat assessed as decrease in plasma glucose level at 15 mg/kg, iv measured after 5 mins of glucose challenge by intravenous glucose challenge test
[11] = test system: Rattus norvegicus; test: Antihyperglycemic effect in normal Wistar rat assessed as reduction in plasma glucose level at 15 mg/kg, iv measured after 30 mins by intravenous glucose challenge test
[12] = test system: Rattus norvegicus; test: Antihyperglycemic effect in STZ- induced diabetic Wistar rat model assessed as reduction in plasma glucose level at 15 mg/kg, iv measured after 30 mins; type: functional; parameters: scale not given: the % may be the effect or the level left; method in brief: as §2
[13] = Antihyperglycemic activity against STZ- induced diabetic Wistar rat soleus muscle assessed as 2-[1-14C]-deoxy-D-glucose uptake at 100 umol/L after 30 mins relative to control; type: functional; method in brief: as §1

**Q.** Which Activity [1] does the source give for O=c1c(-c2ccc(O)cc2)coc2c([C@@H]3O[C@H](CO)[C@@H](O)[C@H](O)[C@H]3O)c(O)ccc12 [PUERARIN] here?
**A.** Its Activity is 1.01 a.u.

**Q.** What about the Activity [2] of the same compound?
**A.** Its Activity is “Dose-dependent effect”.

**Q.** What about the Activity [3] of the same compound?
**A.** The Activity was 0.88 a.u.

**Q.** And the Activity [4]?
**A.** Its Activity is “Active”.

**Q.** What about the Activity [5] of the same compound?
**A.** The Activity was “Active”.

**Q.** What about the Activity [6] of the same compound?
**A.** The Activity was 16.5 mmol/L.

**Q.** And the Activity [7]?
**A.** The Activity was 80%.

**Q.** And the Activity [8]?
**A.** The Activity was “Dose-dependent effect”.

**Q.** What about the Activity [9] of the same compound?
**A.** Its Activity is 108%.

**Q.** And the Activity [10]?
**A.** The Activity was 13.4 mmol/L.

**Q.** What about the Activity [11] of the same compound?
**A.** Its Activity is 3.9 mmol/L.

**Q.** What about the Activity [12] of the same compound?
**A.** The Activity was 33.5%.

**Q.** What about the Activity [13] of the same compound?
**A.** Its Activity is 145%.
